Active and inactive are the calls of the source. The rule behind the calls is not given here.
How the values were obtained:
PC-3 = experiment: Antiproliferative activity against human PC3 cells after 48 hrs by SRB assay; assay type: functional; details: PC-3, 48 h
Summary of the method: (§1)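 Cells seeded at 3-5 x 10³ cells/well. A T0 plate was fixed with 10% TCA at drug addition, and the rest were incubated 48 h with compound or DMSO, then TCA-fixed and stained with 0.4% SRB in 1% AcOH. Dye was extracted with 10 mM trizma base and read at 515 nm.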

HCT-116 [1] = experiment: Antiproliferative activity against human HCT116 cells after 48 hrs by SRB assay; assay type: functional; details: HCT-116, 48 h; summary of the method: as §1
[2] = target: T1, Protein deacetylase HDAC6 (Homo sapiens) (UniProt Q9UBN7); experiment: Inhibition of HDAC6 in human HCT116 cells assessed as upregulation of acetylated tubulin levels at 2.5 uM after 6 hrs by Western blot method; assay type: cell-based
T1 sequence (whole entry): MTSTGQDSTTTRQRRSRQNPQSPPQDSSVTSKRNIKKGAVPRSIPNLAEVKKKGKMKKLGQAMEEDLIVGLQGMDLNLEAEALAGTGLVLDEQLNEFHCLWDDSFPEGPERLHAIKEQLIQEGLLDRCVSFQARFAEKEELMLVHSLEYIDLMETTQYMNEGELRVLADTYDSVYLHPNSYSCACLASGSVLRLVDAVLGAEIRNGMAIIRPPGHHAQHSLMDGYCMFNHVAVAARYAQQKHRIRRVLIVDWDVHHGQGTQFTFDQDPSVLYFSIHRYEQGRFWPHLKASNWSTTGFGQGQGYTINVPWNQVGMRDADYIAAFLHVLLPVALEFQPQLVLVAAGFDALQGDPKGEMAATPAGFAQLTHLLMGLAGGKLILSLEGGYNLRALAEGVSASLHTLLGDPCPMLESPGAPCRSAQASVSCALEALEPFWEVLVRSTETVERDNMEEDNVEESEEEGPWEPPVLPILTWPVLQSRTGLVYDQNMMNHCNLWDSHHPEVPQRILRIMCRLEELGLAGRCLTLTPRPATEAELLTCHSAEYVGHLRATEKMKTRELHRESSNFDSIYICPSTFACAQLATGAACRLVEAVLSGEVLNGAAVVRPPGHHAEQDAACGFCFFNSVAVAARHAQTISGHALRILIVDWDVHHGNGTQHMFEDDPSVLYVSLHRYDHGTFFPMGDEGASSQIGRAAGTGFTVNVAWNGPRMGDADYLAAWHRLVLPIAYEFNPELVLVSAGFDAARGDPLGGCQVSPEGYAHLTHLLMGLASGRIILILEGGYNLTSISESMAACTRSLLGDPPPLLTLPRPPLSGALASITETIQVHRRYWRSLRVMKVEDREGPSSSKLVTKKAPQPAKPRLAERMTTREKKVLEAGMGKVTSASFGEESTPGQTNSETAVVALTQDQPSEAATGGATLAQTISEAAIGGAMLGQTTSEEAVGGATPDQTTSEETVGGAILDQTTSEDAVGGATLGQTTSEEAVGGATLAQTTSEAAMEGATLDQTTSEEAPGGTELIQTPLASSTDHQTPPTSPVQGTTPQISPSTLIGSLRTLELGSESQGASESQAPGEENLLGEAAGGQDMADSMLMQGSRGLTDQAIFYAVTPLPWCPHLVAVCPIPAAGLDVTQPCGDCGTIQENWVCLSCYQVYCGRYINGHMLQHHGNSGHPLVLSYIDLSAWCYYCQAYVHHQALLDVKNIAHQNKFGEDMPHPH
Summary of the method: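 HCT116 cells treated 6 h with compound, then lysates probed by western blot for acetyl-tubulin, with ECL detection.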

Homo sapiens [3] = species: Homo sapiens; experiment: Selectivity ratio of IC50 for full length human recombinant C-terminal GST-tagged HDAC2 to IC50 for full length human recombinant N-terminal GST-tagged HDAC6
HCT-116 [4] = experiment: Induction of apoptosis in human HCT116 cells assessed as increase in cleaved PARP levels at 1.25 to 2.5 uM after 48 hrs Western blot method; assay type: functional, cell-based
HCT-116 [5] = experiment: Anticlonogenic activity against human HCT116 cells after 24 hrs by crystal violet staining-based assay; assay type: functional, cell-based
Summary of the method: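 Cells exposed to a range of concentrations or DMSO vehicle for 24 h, washed, trypsinized and replated at 500 cells/well; after 14 days colonies were fixed and stained with 0.5% crystal violet in 70% EtOH. Colonies of more than 50 cells were counted, and survival fraction was taken relative to DMSO control.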

Homo sapiens [6] = species: Homo sapiens; experiment: Inhibition of class 1 HDAC in human HCT116 cells assessed as upregulation of acetylated histone H3 levels at 2.5 uM after 6 hrs by Western blot method; assay type: cell-based
HCT-116 [7] = experiment: Cell cycle arrest in human HCT116 cells assessed as accumulation at sub-G1 phase after 48 hrs by propidium iodide staining-based flow cytometric method; assay type: functional
Summary of the method: (§2)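 HCT116 cells treated 48 h, then fixed overnight in 75% EtOH at -20 °C and washed in cold PBS. They were incubated 30 min at room temperature in 0.1 M phosphate-citric acid buffer (pH 7.8) and stained with propidium iodide buffer containing 0.1% Triton X-100 and RNase A. The sub-G1 fraction was measured by flow cytometry.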

[8] = target: T2, Protein deacetylase HDAC6 (Homo sapiens, UniProt Q9UBN7); experiment: Inhibition of full length human recombinant N-terminal GST-tagged HDAC6 expressed in Sf9 cells using RHKK(Ac) as substrate after 90 mins by fluorimetric method
T2 sequence (Q9UBN7 whole entry): T1 sequence (whole entry)

A549 = experiment: Antiproliferative activity against human A549 cells after 48 hrs by SRB assay; assay type: functional; details: A549, 48 h; summary of the method: as §1
Histone deacetylase 1 = Histone deacetylase 1 (Homo sapiens, UniProt Q13547); experiment: Inhibition of full length human recombinant C-terminal FLAG-His-tagged HDAC1 expressed in Sf21 cells using RHKK(Ac) as substrate after 60 mins by fluorimetric method
Histone deacetylase 2 = Histone deacetylase 2 (Homo sapiens, UniProt Q92769); experiment: Inhibition of full length human recombinant C-terminal GST-tagged HDAC2 expressed in insect cells using RHKK(Ac) as substrate after 60 mins by fluorimetric method
Homo sapiens [9] = species: Homo sapiens; experiment: Selectivity ratio of IC50 for full length human recombinant C-terminal FLAG-His-tagged HDAC1 to IC50 for full length human recombinant N-terminal GST-tagged HDAC6
HCT-116 [10] = experiment: Induction of apoptosis in human HCT116 cells assessed as increase in cleaved caspase 3 levels at 1.25 to 2.5 uM after 48 hrs Western blot method; assay type: functional, cell-based
HCT-116 [11] = experiment: Cell cycle arrest in human HCT116 cells assessed as accumulation at sub-G1 phase at 5 uM after 48 hrs by propidium iodide staining-based flow cytometric method; assay type: functional; summary of the method: as §2

Sequence of Histone deacetylase 1 (Q13547 whole entry): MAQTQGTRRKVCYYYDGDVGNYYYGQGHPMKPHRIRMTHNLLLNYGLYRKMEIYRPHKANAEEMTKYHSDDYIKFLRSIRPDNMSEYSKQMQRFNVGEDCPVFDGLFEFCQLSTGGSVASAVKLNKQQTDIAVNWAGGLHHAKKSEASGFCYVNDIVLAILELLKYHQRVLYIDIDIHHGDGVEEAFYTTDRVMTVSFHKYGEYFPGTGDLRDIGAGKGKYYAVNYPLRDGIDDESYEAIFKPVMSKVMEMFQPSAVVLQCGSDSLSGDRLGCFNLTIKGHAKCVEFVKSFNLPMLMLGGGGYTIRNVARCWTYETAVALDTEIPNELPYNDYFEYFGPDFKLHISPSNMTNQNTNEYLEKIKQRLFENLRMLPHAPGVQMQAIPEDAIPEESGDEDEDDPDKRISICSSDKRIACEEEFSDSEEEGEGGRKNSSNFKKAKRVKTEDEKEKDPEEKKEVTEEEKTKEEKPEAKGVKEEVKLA
Sequence of Histone deacetylase 2 (Q92769 whole entry): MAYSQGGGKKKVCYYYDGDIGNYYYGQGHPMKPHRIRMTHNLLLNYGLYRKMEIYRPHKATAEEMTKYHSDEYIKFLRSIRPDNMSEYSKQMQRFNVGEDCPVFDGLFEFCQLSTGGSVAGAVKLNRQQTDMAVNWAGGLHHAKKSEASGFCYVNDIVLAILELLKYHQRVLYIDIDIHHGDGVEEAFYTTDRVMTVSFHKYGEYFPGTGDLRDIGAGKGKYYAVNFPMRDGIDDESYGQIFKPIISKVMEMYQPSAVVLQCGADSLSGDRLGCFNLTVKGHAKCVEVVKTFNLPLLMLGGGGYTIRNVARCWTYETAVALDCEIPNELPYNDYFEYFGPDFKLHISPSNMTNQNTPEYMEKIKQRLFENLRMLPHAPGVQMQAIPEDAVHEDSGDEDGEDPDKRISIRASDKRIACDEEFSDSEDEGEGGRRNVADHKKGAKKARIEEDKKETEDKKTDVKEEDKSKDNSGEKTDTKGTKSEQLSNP

| SMILES | GI50 (PC-3) [µM] | GI50 (HCT-116 [1]) [µM] | Acetylated tubulin upregulation (qualitative) [2] | Ratio IC50 (Homo sapiens [3]) | IC50 [8] [µM] | GI50 (A549) [µM] | IC50 (Histone deacetylase 1) [µM] | IC50 (Histone deacetylase 2) [µM] | Ratio IC50 (Homo sapiens [9]) | Activity (HCT-116 [4]) | Activity (HCT-116 [5]) | Acetylated histone H3 upregulation (qualitative) (Homo sapiens [6]) | Activity (HCT-116 [7]) | Activity (HCT-116 [10]) | Activity (HCT-116 [11]) |
| --- | --- | --- | --- | --- | --- | --- | --- | --- | --- | --- | --- | --- | --- | --- | --- |
| CN1CCc2c(c3ccccc3n2Cc2ccc(C(=O)NO)cc2)C1 [TUBASTATIN A] | > 5 | > 5 |  |  |  | > 5 |  |  |  | inactive |  |  |  | inactive | Active |
| Cc1c(CN(C)C)c2ccccc2n1Cc1ccc(C(=O)NO)cc1 | > 5 | > 5 |  | > 1620 | 0.00617 | > 5 | 9.73 | > 10 | 1580 |  |  |  |  |  |  |
| CN(C)C(=O)c1cn(Cc2ccc(C(=O)NO)cc2)c2ccccc12 | > 5 | > 5 |  | > 1250 | 0.00801 | > 5 | 5.72 | > 10 | 714 |  |  |  |  |  |  |
| CN(C)Cc1cn(Cc2ccc(C(=O)NO)cc2)c2ccccc12 | 3.93 | > 5 |  | 562 | 0.0217 | > 5 | 7.13 | 12.2 | 328 |  |  |  |  |  |  |
| CN(C)C(=O)c1cn(Cc2ccc(/C=C/C(=O)NO)cc2)c2ccccc12 | 1.89 | 0.75 | Active | 122 | 0.0085 | 3.33 | 0.627 | 1.04 | 73 | Active | Dose-dependent effect | inactive | Dose-dependent effect | Active |  |
| CN(C)C(=O)c1cn(S(=O)(=O)c2ccc(/C=C/C(=O)NO)cc2)c2ccccc12 | 3.1 | 2.14 |  | 135 | 0.0108 | > 5 | 2.01 | 1.46 | 186 |  |  |  |  |  |  |
| CN(C)C(=O)c1cn(S(=O)(=O)c2cccc(/C=C/C(=O)NO)c2)c2ccccc12 | > 5 | 2.49 |  | > 49 | 0.201 | > 5 | 6.91 | > 10 | 34 |  |  |  |  |  |  |

Continued by falling GI50 (PC-3), values first:

| GI50 (PC-3) [µM] | GI50 (HCT-116 [1]) [µM] | Acetylated tubulin upregulation (qualitative) [2] | Ratio IC50 (Homo sapiens [3]) | IC50 [8] [µM] | GI50 (A549) [µM] | IC50 (Histone deacetylase 1) [µM] | IC50 (Histone deacetylase 2) [µM] | Ratio IC50 (Homo sapiens [9]) | SMILES | Activity (HCT-116 [4]) | Activity (HCT-116 [5]) | Acetylated histone H3 upregulation (qualitative) (Homo sapiens [6]) | Activity (HCT-116 [7]) | Activity (HCT-116 [10]) | Activity (HCT-116 [11]) |
| --- | --- | --- | --- | --- | --- | --- | --- | --- | --- | --- | --- | --- | --- | --- | --- |
| 2.55 | 1.39 |  | 25 | 0.0431 | 3 | 2.25 | 1.12 | 52 | CN(C)Cc1cn(Cc2ccc(/C=C/C(=O)NO)cc2)c2ccccc12 |  |  |  |  |  |  |
| 2.08 | 1.26 |  | 24 | 0.0964 | 3.69 | 2.13 | 2.38 | 22 | Cc1c(CN(C)C)c2ccccc2n1Cc1ccc(/C=C/C(=O)NO)cc1 |  |  |  |  |  |  |
| 1.84 | 0.64 |  | 16 | 0.189 | 2.45 | 2.7 | 3.13 | 14 | CN1CCc2c(c3ccccc3n2S(=O)(=O)c2cccc(/C=C/C(=O)NO)c2)C1 |  |  |  |  |  |  |
| 1.69 | 0.5 | Active | 15 | 0.0849 | 1.92 | 1.85 | 1.34 | 21 | Cc1c(CN(C)C)c2ccccc2n1S(=O)(=O)c1cccc(/C=C/C(=O)NO)c1 | Active | Dose-dependent effect | inactive | Dose-dependent effect | Active |  |
| 1.69 | 0.73 |  | 39 | 0.0418 | 2.68 | 1.6 | 1.65 | 38 | CN1CCc2c(c3ccccc3n2Cc2ccc(/C=C/C(=O)NO)cc2)C1 |  |  |  |  |  |  |
| 1.03 | 0.54 | Active | 18 | 0.0893 | 1.87 | 1.51 | 1.64 | 16 | CN(C)Cc1cn(S(=O)(=O)c2cccc(/C=C/C(=O)NO)c2)c2ccccc12 | Active | Dose-dependent effect | inactive | Dose-dependent effect | Active |  |
| 0.79 | 0.52 | Active | 58 | 0.0167 | 1.62 | 1.93 | 0.97 | 115 | CN(C)Cc1cn(S(=O)(=O)c2ccc(/C=C/C(=O)NO)cc2)c2ccccc12 | Active | Dose-dependent effect | inactive | Dose-dependent effect | Active |  |
| 0.7 | 0.55 | Active | 20 | 0.063 | 1.56 | 4.01 | 1.27 | 63 | Cc1c(CN(C)C)c2ccccc2n1S(=O)(=O)c1ccc(/C=C/C(=O)NO)cc1 | Active | Dose-dependent effect | inactive | Dose-dependent effect | Active |  |
